Measured values published in ChEMBL document CHEMBL1157072 (Bioorg Med Chem, 2010).
≈ marks a conversion by molar mass, not a printed value. Calls of active or inactive are those of the source. The rule behind the calls is not given here.

Assays:
Staphylococcus aureus [1] = experiment: Antibacterial activity against Staphylococcus aureus NCTC 8325 harboring genetic deletion of mepRA gene after 16 to 20 hrs by broth microdilution method; format: functional
Procedure, shortened: (§1)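 Broth microdilution in cation-adjusted Mueller Hinton broth. Compounds were serially diluted twofold in DMSO at 50-fold final strength (2% DMSO final). The inoculum was 1 × 10^4 cells per well. Plates were incubated at 37 °C for 16–20 h, and growth was read as absorbance at 600 nm.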

Staphylococcus aureus [2] = experiment: Antibacterial activity against Staphylococcus aureus NCTC 8325 harboring genetic deletion of mepR gene after 16 to 20 hrs by broth microdilution method; format: functional; procedure, shortened: as §1
Staphylococcus aureus [3] = experiment: Antibacterial activity against Staphylococcus aureus NCTC 8325 harboring genetic deletion of mepRA gene and carrying expression vector pG154 after 16 to 20 hrs by broth microdilution method; format: functional; procedure, shortened: as §1
Staphylococcus aureus [4] = experiment: Selectivity ratio of MIC for Staphylococcus aureus NCTC 8325 to MIC for Staphylococcus aureus NCTC 8325 in presence of efflux pump inhibitor reserpine; format: functional
Procedure, shortened: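 MICs by modified broth microdilution in cation-adjusted Mueller Hinton broth. Twofold dilutions were made in DMSO at 50× (2% DMSO final), with 1 × 10^4 cells per well. Growth was read as A600 after 16–20 h at 37 °C. Reserpine was added to the medium at 20 µg/ml final to inhibit efflux.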

[5] = Dissociation constant, pKa of the compound; format: physicochemical
Staphylococcus aureus [6] = experiment: Antibacterial activity against Staphylococcus aureus NCTC 8325 harboring genetic deletion of mepRA gene and carrying expression vector pG154 after 16 to 20 hrs by broth microdilution method in presence of anhydrous tetracycline; format: functional
Procedure, shortened: (§2)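 Broth microdilution in cation-adjusted MHB containing anhydrous tetracycline at 100 ng/ml final to induce the pG154 expression vector. Twofold DMSO compound dilutions were used (2% DMSO final) with 1 × 10^4 cells per well. Incubation was 37 °C for 16–20 h, and absorbance was read at 600 nm.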

Staphylococcus aureus [7] = experiment: Antibacterial activity against Staphylococcus aureus NCTC 8325 harboring genetic deletion of mepRA gene and carrying expression vector pG154 with mepA gene after 16 to 20 hrs by broth microdilution method; format: functional; procedure, shortened: as §1
Staphylococcus aureus [8] = experiment: Antibacterial activity against Staphylococcus aureus NCTC 8325 harboring genetic deletion of mepRA gene and carrying expression vector pG154 with mepA gene after 16 to 20 hrs by broth microdilution method in presence of anhydrous tetracycline; format: functional; procedure, shortened: as §2
Staphylococcus aureus [9] = experiment: Antibacterial activity against Staphylococcus aureus NCTC 8325 carrying expression vector pG154 after 16 to 20 hrs by broth microdilution method in presence of anhydrous tetracycline; format: functional; procedure, shortened: as §2
Staphylococcus aureus [10] = experiment: Induction of mepR gene expression in Staphylococcus aureus NCTC 8325 at 0.125 ug/ml by RT-PCR analysis; format: functional, organism-based
Staphylococcus aureus [11] = experiment: Antibacterial activity against Staphylococcus aureus NCTC 8325 carrying expression vector pG154 with mepA gene after 16 to 20 hrs by broth microdilution method in presence of anhydrous tetracycline; format: functional; procedure, shortened: as §2
Staphylococcus aureus [12] = experiment: Induction of mepA gene expression in Staphylococcus aureus NCTC 8325 at 0.125 ug/ml by RT-PCR analysis; format: functional, organism-based
Procedure, shortened: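 S. aureus overnight culture diluted 1/200 in TSB and grown at 37 °C with shaking (250 rpm) to OD600 0.3. Triplicate 5 ml aliquots were exposed to compound or DMSO (2% final) for 3 h at 37 °C. RNA was purified and DNase-treated; 1 µg was reverse-transcribed with random hexamers, with a no-RT control. mepA signal was normalized to rho, untreated set to 1; three experiments, SD.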

Staphylococcus aureus [13] = experiment: Antibacterial activity against Staphylococcus aureus NCTC 8325 carrying expression vector pG154 with mepA gene after 16 to 20 hrs by broth microdilution method; format: functional; procedure, shortened: as §1
Staphylococcus aureus [14] = experiment: Antibacterial activity against Staphylococcus aureus NCTC 8325 after 16 to 20 hrs by broth microdilution method in presence of efflux pump inhibitor reserpine; format: functional
Procedure, shortened: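 Broth microdilution in cation-adjusted MHB with reserpine at 20 µg/ml final in the medium as efflux inhibitor. Twofold DMSO dilutions were made (2% DMSO final) with 1 × 10^4 cells per well. Incubation was 37 °C for 16–20 h, with growth read at 600 nm.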

Staphylococcus aureus [15] = experiment: microbe, parasite or virus in culture; conditions: isolate d20A1
Staphylococcus aureus [16] = experiment: Antibacterial activity against Staphylococcus aureus NCTC 8325 carrying expression vector pG154 after 16 to 20 hrs by broth microdilution method; format: functional; procedure, shortened: as §1
Staphylococcus aureus [17] = experiment: Antibacterial activity against Staphylococcus aureus NCTC 8325 after 16 to 20 hrs by broth microdilution method; format: functional; procedure, shortened: as §1
[18] = Selectivity ratio of MIC for MBX-1090-resistant Staphylococcus aureus isolate d20A1 to MIC for Staphylococcus aureus NCTC 8325; format: functional
Procedure, shortened: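 Ratio of resistant-mutant MIC to NCTC 8325 MIC. Both MICs came from broth microdilution in cation-adjusted MHB with 2% DMSO final and 1 × 10^4 cells per well, incubated at 37 °C for 16–20 h and read at 600 nm.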

| Molecule | MIC (Staphylococcus aureus [15]) [µg/mL] | MIC (Staphylococcus aureus [17]) [µg/mL] | other results |
| --- | --- | --- | --- |
| c1cc2cc(-c3ccc(-c4cc5ccc(C6=NCCCN6)cc5[nH]4)cc3)[nH]c2cc1C1=NCCCN1 | 0.5 (≈ 1.06 µM) | 0.5 (≈ 1.06 µM) | MIC (Staphylococcus aureus [1]): 0.5 µg/mL (≈ 1.06 µM); MIC (Staphylococcus aureus [2]): 0.25 µg/mL (≈ 0.529 µM); MIC (Staphylococcus aureus [3]): 0.5 µg/mL (≈ 1.06 µM); Selectivity ratio (Staphylococcus aureus [4]): 4; pKa [5]: 12.8; MIC (Staphylococcus aureus [6]): 0.5 µg/mL; MIC (Staphylococcus aureus [7]): 0.5 µg/mL (≈ 1.06 µM); MIC (Staphylococcus aureus [8]): 0.125 µg/mL; MIC (Staphylococcus aureus [9]): 0.5 µg/mL; Activity (Staphylococcus aureus [10]): Active; MIC (Staphylococcus aureus [11]): 0.125 µg/mL; Activity (Staphylococcus aureus [12]): Active; MIC (Staphylococcus aureus [13]): 0.5 µg/mL (≈ 1.06 µM); MIC (Staphylococcus aureus [14]): 0.125 µg/mL; MIC (Staphylococcus aureus [16]): 0.5 µg/mL (≈ 1.06 µM) |
| CCN1CCN(c2cc3c(cc2F)c(=O)c(C(=O)O)cn3C2CC2)CC1 [ENROFLOXACIN] | 0.125 (≈ 0.348 µM) | 0.125 (≈ 0.348 µM) | – |
| CO[C@H]1/C=C/O[C@@]2(C)Oc3c(C)c(O)c4c(O)c(c(/C=N/N5CCN(C)CC5)c(O)c4c3C2=O)NC(=O)/C(C)=C\C=C\[C@H](C)[C@H](O)[C@@H](C)[C@@H](O)[C@@H](C)[C@H](OC(C)=O)[C@@H]1C [RIFAMPIN] | 0.0122 (≈ 0.0148 µM) | 0.0122 (≈ 0.0148 µM) | – |
| CN[C@@H]1[C@H](O)[C@H](NC)[C@H]2O[C@@]3(O)C(=O)C[C@@H](C)O[C@H]3O[C@@H]2[C@H]1O [SPECTINOMYCIN] | 128 (≈ 385 µM) | 128 (≈ 385 µM) | – |
| C/C(=C\C(=O)OCCCCCCCCC(=O)O)C[C@@H]1OC[C@H](C[C@@H]2O[C@H]2[C@@H](C)[C@H](C)O)[C@@H](O)[C@H]1O [MUPIROCIN] | 0.0312 (≈ 0.0624 µM) | 0.0312 (≈ 0.0624 µM) | – |
| NC[C@H]1O[C@H](O[C@H]2[C@H](O)[C@@H](O[C@H]3O[C@H](CO)[C@@H](O)[C@H](N)[C@H]3O)[C@H](N)C[C@@H]2N)[C@H](O)[C@@H](O)[C@@H]1O [KANAMYCIN] | 8 (≈ 16.5 µM) | 2 (≈ 4.13 µM) | Selectivity ratio [18]: 4 |
| CC(=O)O[C@H]1C[C@@]2(C)[C@@H](C[C@@H](O)[C@H]3[C@@]4(C)CC[C@@H](O)[C@@H](C)[C@@H]4CC[C@@]32C)/C1=C(\CCC=C(C)C)C(=O)O [FUSIDIC ACID] | 0.0625 (≈ 0.121 µM) | 0.0625 (≈ 0.121 µM) | – |
| CO[C@@H]1[C@@H](OC(N)=O)[C@@H](O)[C@H](Oc2ccc3c(O)c(NC(=O)c4ccc(O)c(CC=C(C)C)c4)c(=O)oc3c2C)OC1(C)C [NOVOBIOCIN] | 0.125 (≈ 0.204 µM) | 0.125 (≈ 0.204 µM) | – |
| CCn1cc(C(=O)O)c(=O)c2ccc(C)nc21 [NALIDIXIC ACID] | 50 (≈ 215 µM) | 100 (≈ 431 µM) | – |
| N=C(N)c1ccc(-c2cc3ccc(C(=N)N)cc3[nH]2)cc1 [DAPI] | – | – | pKa [5]: 11.6 |
| GENTAMICIN | – | 0.25 | – |
